From ChEMBL document CHEMBL3739271, “Synthesis and evaluation of a series of resveratrol analogues as potent anti-cancer agents that target tubulin” (2015)
Calls of active or inactive are those of the source. The rule behind the calls is not given here.

What was measured:
[1] = Cytotoxicity against human Hs578T cells by SRB assay; assay type: functional; conditions: Hs-578T
How it was run: (§1)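 NCI 60 human tumor cell line panel, sulforhodamine B (SRB) protein-stain read-out. Compounds were first screened at a single dose of 10^-5 M, and selected compounds were then tested in a five-dose format. GI50 is the drug concentration giving a 50% reduction in net protein increase relative to control cells.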

[2] = Cytotoxicity against human SW620 cells by SRB assay; assay type: functional; conditions: SW-620; how it was run: as §1
[3] = tested on: NCI-H23; experiment: Cytotoxicity against human NCI-H23 cells by SRB assay; assay type: functional; how it was run: as §1
[4] = Cytotoxicity against human COLO205 cells by SRB assay; assay type: functional; conditions: COLO 205; how it was run: as §1
[5] = tested on: MV4-11; experiment: Anti-leukemia activity against human MV4-11 cells after 48 hrs by Annexin-V staining; assay type: functional; conditions: MV4-11, 48 h, read-out: LD50 (the source's name)
How it was run: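 MV4-11 AML cells exposed to increasing compound concentrations for 24 and 48 h. Viability measured by Annexin V/7-AAD staining and expressed as percent Annexin V-/7-AAD- cells relative to control. N = 5, error bars SD. LD50 values derived from these curves.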

[6] = Cytotoxicity against human HCT116 cells by SRB assay; assay type: functional; conditions: HCT-116; how it was run: as §1
[7] = tested on: MDA-MB-468; experiment: Cytotoxicity against human MDA-MB-468 cells by SRB assay; assay type: functional; how it was run: as §1
[8] = tested on: U-251; experiment: Cytotoxicity against human U251 cells by SRB assay; assay type: functional; how it was run: as §1
[9] = Cytotoxicity against human HL-60(TB) cells by SRB assay; assay type: functional
How it was run: (§2)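 NCI 60-cell-line panel using sulforhodamine B protein stain. Initial single-dose screen at 10^-5 M, then five-dose testing. GI50 is the drug concentration giving a 50% reduction in net protein increase relative to control cells.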

[10] = tested on: NCI-H522; experiment: Cytotoxicity against human NCI-H522 cells by SRB assay; assay type: functional; how it was run: as §1
[11] = Cytotoxicity against human HCT15 cells by SRB assay; assay type: functional; conditions: HCT-15; how it was run: as §1
[12] = tested on: HT-29; experiment: Cytotoxicity against human HT-29 cells by SRB assay; assay type: functional; how it was run: as §1
[13] = Cytotoxicity against human OVCAR4 cells by SRB assay; assay type: functional; conditions: OVCAR-4; how it was run: as §1
[14] = tested on: MCF7; experiment: Cytotoxicity against human MCF7 cells by SRB assay; assay type: functional; how it was run: as §1
[15] = tested on: SK-MEL-5; experiment: Cytotoxicity against human SK-MEL-5 cells by SRB assay; assay type: functional; how it was run: as §1
[16] = Cytotoxicity against human SF539 cells by SRB assay; assay type: functional; conditions: SF-539; how it was run: as §1
[17] = Cytotoxicity against human SNB19 cells by SRB assay; assay type: functional; conditions: SNB-19; how it was run: as §1
[18] = Cytotoxicity against human HOP62 cells by SRB assay; assay type: functional; conditions: HOP-62; how it was run: as §1
[19] = tested on: KM12; experiment: Cytotoxicity against human KM12 cells by SRB assay; assay type: functional; how it was run: as §1
[20] = tested on: CCRF-CEM; experiment: Cytotoxicity against human CCRF-CEM cells by SRB assay; assay type: functional; how it was run: as §1
[21] = tested on: MDA-MB-435; experiment: Cytotoxicity against human MDA-MB-435 cells by SRB assay; assay type: functional; how it was run: as §1
[22] = Cytotoxicity against human HCC2998 cells by SRB assay; assay type: functional; conditions: HCC 2998; how it was run: as §1
[23] = tested on: SR; experiment: Cytotoxicity against human SR cells by SRB assay; assay type: functional; how it was run: as §1
[24] = Cytotoxicity against human SF268 cells by SRB assay; assay type: functional; conditions: SF-268; how it was run: as §1
[25] = Cytotoxicity against human OVCAR3 cells by SRB assay; assay type: functional; conditions: OVCAR-3; how it was run: as §1
[26] = Cytotoxicity against human SNB75 cells by SRB assay; assay type: functional; conditions: SNB-75; how it was run: as §1
[27] = Cytotoxicity against human RPMI8226 cells by SRB assay; assay type: functional; conditions: RPMI-8226; how it was run: as §1
[28] = tested on: A498; experiment: Cytotoxicity against human A498 cells by SRB assay; assay type: functional; how it was run: as §1
[29] = Cytotoxicity against human LOXIMVI cells by SRB assay; assay type: functional; conditions: LOX IMVI; how it was run: as §2
[30] = Cytotoxicity against human HOP92 cells by SRB assay; assay type: functional; conditions: HOP-92; how it was run: as §1
[31] = Cytotoxicity against human SKOV3 cells by SRB assay; assay type: functional; conditions: SK-OV-3; how it was run: as §1
[32] = Cytotoxicity against human IGROV1 cells by SRB assay; assay type: functional; conditions: IGROV-1; how it was run: as §2
[33] = tested on: ACHN; experiment: Cytotoxicity against human ACHN cells by SRB assay; assay type: functional; how it was run: as §1
[34] = Cytotoxicity against human SF295 cells by SRB assay; assay type: functional; conditions: SF-295; how it was run: as §1
[35] = tested on: SK-MEL-28; experiment: Cytotoxicity against human SK-MEL-28 cells by SRB assay; assay type: functional; how it was run: as §1
[36] = Cytotoxicity against human MOLT4 cells by SRB assay; assay type: functional; conditions: MOLT-4; how it was run: as §1
[37] = tested on: MDA-MB-231; experiment: Cytotoxicity against human MDA-MB-231 cells by SRB assay; assay type: functional; how it was run: as §1
[38] = tested on: A549; experiment: Cytotoxicity against human A549 cells by SRB assay; assay type: functional; how it was run: as §1
[39] = tested on: K562; experiment: Cytotoxicity against human K562 cells by SRB assay; assay type: functional; how it was run: as §1
[40] = Cytotoxicity against human UACC62 cells by SRB assay; assay type: functional; conditions: UACC-62; how it was run: as §1
[41] = tested on: NCI/ADR-RES; experiment: Cytotoxicity against human NCI/ADR-RES cells by SRB assay; assay type: functional; how it was run: as §1
[42] = tested on: 786-0; experiment: Cytotoxicity against human 786-0 cells by SRB assay; assay type: functional; how it was run: as §1
[43] = tested on: M14; experiment: Cytotoxicity against human M14 cells by SRB assay; assay type: functional; how it was run: as §1
[44] = Cytotoxicity against human UO31 cells by SRB assay; assay type: functional; conditions: UO-31; how it was run: as §1
[45] = tested on: CAKI-1; experiment: Cytotoxicity against human CAKI-1 cells by SRB assay; assay type: functional; how it was run: as §1
[46] = tested on: MV4-11; experiment: Inhibition of alpha-tubulin polymerization in human MV4-11 cells at 25 to 100 nM after 2 hrs by Western blotting; assay type: cell-based
How it was run: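 MV4-11 cells treated for 2 hours at 25, 50 and 100 nM. Microtubule polymerization then assessed by immunoblot.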

[47] = tested on: SK-MEL-2; experiment: Cytotoxicity against human SK-MEL-2 cells by SRB assay; assay type: functional; how it was run: as §1

## COc1ccc(/C=C(\C#N)c2ccc(OC)c(OC)c2)cc1O
[1]
  GI50: 30 nM
[2]
  GI50: 40 nM
[3]
  GI50: 70 nM
[4]
  GI50: 1240 nM
[5]
  CC50: 353 nM
[6]
  GI50: 40 nM
[7]
  GI50: 40 nM
[8]
  GI50: 40 nM
[9]
  GI50: 30 nM
[10]
  GI50: < 10 nM
[11]
  GI50: 40 nM
[12]
  GI50: 570 nM
[13]
  GI50: 1560 nM
[14]
  GI50: 30 nM
[15]
  GI50: 40 nM
[16]
  GI50: 20 nM
[17]
  GI50: 50 nM
[18]
  GI50: 30 nM
[19]
  GI50: 20 nM
[20]
  GI50: 30 nM
[21]
  GI50: < 10 nM
[22]
  GI50: 1810 nM
[23]
  GI50: 20 nM
[24]
  GI50: 60 nM
[25]
  GI50: 20 nM
[26]
  GI50: 20 nM
[27]
  GI50: 40 nM
[28]
  GI50: 20 nM
[29]
  GI50: 60 nM
[30]
  GI50: 1690 nM
[31]
  GI50: 50 nM
[32]
  GI50: 60 nM
[33]
  GI50: 80 nM
[34]
  GI50: 100 nM
[35]
  GI50: 1110 nM
[36]
  GI50: 50 nM
[37]
  GI50: 40 nM
[38]
  GI50: 210 nM
[39]
  GI50: 20 nM
[40]
  GI50: 20 nM
[41]
  GI50: 20 nM
[42]
  GI50: 360 nM
[43]
  GI50: 30 nM
[44]
  GI50: 60 nM

## COc1ccc(/C=C(/C#N)c2cc(OC)c(OC)c(OC)c2)cc1O
[1]
  GI50: < 10 nM
[2]
  GI50: < 10 nM
[3]
  GI50: < 10 nM
[4]
  GI50: 300 nM
[5]
  CC50: 2.5 nM
[45]
  GI50: < 10 nM
[6]
  GI50: < 10 nM
[7]
  GI50: < 10 nM
[8]
  GI50: < 10 nM
[9]
  GI50: < 10 nM
[10]
  GI50: < 10 nM
[11]
  GI50: < 10 nM
[12]
  GI50: 320 nM
[13]
  GI50: < 10 nM
[14]
  GI50: < 10 nM
[15]
  GI50: < 10 nM
[16]
  GI50: < 10 nM
[17]
  GI50: < 10 nM
[46]
  inhibition: Active
[19]
  GI50: < 10 nM
[20]
  GI50: < 10 nM
[21]
  GI50: < 10 nM
[22]
  GI50: < 10 nM
[23]
  GI50: < 10 nM
[24]
  GI50: < 10 nM
[25]
  GI50: < 10 nM
[26]
  GI50: < 10 nM
[27]
  GI50: < 10 nM
[28]
  GI50: < 10 nM
[29]
  GI50: < 10 nM
[30]
  GI50: < 10 nM
[31]
  GI50: < 10 nM
[47]
  GI50: < 10 nM
[32]
  GI50: < 10 nM
[33]
  GI50: < 10 nM
[34]
  GI50: 10 nM
[35]
  GI50: < 10 nM
[36]
  GI50: < 10 nM
[37]
  GI50: < 10 nM
[38]
  GI50: < 10 nM
[39]
  GI50: < 10 nM
[40]
  GI50: < 10 nM
[41]
  GI50: < 10 nM
[42]
  GI50: 20 nM
[43]
  GI50: < 10 nM
[44]
  GI50: < 10 nM
